Common to all, as to format: functional
Test [1] concerns Streptococcus pneumoniae. The experiment in a line: Antibacterial activity against Streptococcus pneumoniae assessed as percent cumulative susceptible isolates at minimum inhibitory concentration of <=0.008 ug/ml by CLSI broth microdilution method. Details: scale not given: the % may be the effect or the level left.
The test system of test [2] is Proteus mirabilis. The experiment in a line: Antibacterial activity against Proteus mirabilis assessed as percent cumulative susceptible isolates at minimum inhibitory concentration of 0.5 ug/ml by CLSI broth microdilution method. Details: scale not given: the % may be the effect or the level left.
Test [3] has as its system Proteus mirabilis. Put plainly: Antibacterial activity against Proteus mirabilis assessed as percent cumulative susceptible isolates at minimum inhibitory concentration of 2 ug/ml by CLSI broth microdilution method. Details: scale not given: the % may be the effect or the level left.
The test system of test [4] is Enterococcus faecalis. Put plainly: Antibacterial activity against Enterococcus faecalis assessed as percent cumulative susceptible isolates at minimum inhibitory concentration of 0.06 ug/ml by CLSI broth microdilution method. Set-up: scale not given: the % may be the effect or the level left.
For test [5], the system named is Enterococcus faecalis. Put plainly: Antibacterial activity against Enterococcus faecalis assessed as percent cumulative susceptible isolates at minimum inhibitory concentration of 0.5 ug/ml by CLSI broth microdilution method. Details: scale not given: the % may be the effect or the level left. Background: In broth dilution the organism is exposed to a series of concentrations in liquid medium.

The test system of test [6] is Pseudomonas aeruginosa. Put plainly: Antibacterial activity against Pseudomonas aeruginosa assessed as percent cumulative susceptible isolates at minimum inhibitory concentration of 4 ug/ml by CLSI broth microdilution method. Details: scale not given: the % may be the effect or the level left.
For test [7], the system named is Pseudomonas aeruginosa. Put plainly: Antibacterial activity against Pseudomonas aeruginosa assessed as percent cumulative susceptible isolates at minimum inhibitory concentration of 8 ug/ml by CLSI broth microdilution method. Set-up: scale not given: the % may be the effect or the level left.
Test [8] relates to Pseudomonas aeruginosa. The experiment in a line: Antibacterial activity against Pseudomonas aeruginosa assessed as percent cumulative susceptible isolates at minimum inhibitory concentration of 128 ug/ml by CLSI broth microdilution method. Set-up: scale not given: the % may be the effect or the level left.
The subject of test [9] is Stenotrophomonas maltophilia. Put plainly: Antibacterial activity against Stenotrophomonas maltophilia assessed as percent cumulative susceptible isolates at minimum inhibitory concentration of 32 ug/ml by CLSI broth microdilution method. Details: scale not given: the % may be the effect or the level left.
The subject of test [10] is Stenotrophomonas maltophilia. Put plainly: Antibacterial activity against Stenotrophomonas maltophilia assessed as percent cumulative susceptible isolates at minimum inhibitory concentration of 64 ug/ml by CLSI broth microdilution method. Details: scale not given: the % may be the effect or the level left.
Test [11] concerns Staphylococcus aureus. The experiment in a line: Antibacterial activity against methicillin-susceptible Staphylococcus aureus by CLSI M7-A7 broth microdilution method. The essentials:
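Broth microdilution per CLSI guidelines on clinical isolates, using panels of doubling drug dilutions in cation-adjusted Mueller-Hinton broth with 5% lysed horse blood. MIC read per CLSI, and cumulative percentage of isolates inhibited at each concentration tabulated.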

Test [12] has as its system Enterococcus faecalis. Put plainly: Antibacterial activity against Enterococcus faecalis by CLSI M7-A7 broth microdilution method.
Test [13] concerns Acinetobacter baumannii. The experiment in a line: Antibacterial activity against Acinetobacter baumannii by CLSI M7-A7 broth microdilution method.
Test [14] is described as follows: Ratio of fAUC (0 to 24 hrs) in in vitro PK/PD model at 750 mg to MIC for community-associated methicillin-resistant Staphylococcus aureus.
Test [15] in a line: Ratio of fAUC (0 to 24 hrs) in in vitro PK/PD model at 750 mg to MIC for Staphylococcus epidermidis.
In test [16] the test system is Proteus mirabilis. Put plainly: Antibacterial activity against Proteus mirabilis assessed as percent cumulative susceptible isolates at minimum inhibitory concentration of 64 ug/ml by CLSI broth microdilution method. Set-up: scale not given: the % may be the effect or the level left.
For test [17], the system named is Staphylococcus aureus. The experiment in a line: Antibacterial activity against methicillin-resistant Staphylococcus aureus assessed as percent cumulative susceptible isolates at minimum inhibitory concentration of 0.06 ug/ml by CLSI broth microdilution method. Details: scale not given: the % may be the effect or the level left.
The test system of test [18] is Staphylococcus aureus. The experiment in a line: Antibacterial activity against methicillin-resistant Staphylococcus aureus assessed as percent cumulative susceptible isolates at minimum inhibitory concentration of 0.5 ug/ml by CLSI broth microdilution method. Details: scale not given: the % may be the effect or the level left.
In the next test the test system is Enterococcus faecium. The experiment in a line: Antibacterial activity against Enterococcus faecium assessed as percent cumulative susceptible isolates at minimum inhibitory concentration of […] by CLSI broth microdilution method. Set-up: scale not given: the % may be the effect or the level left.
Test [19] deals with Escherichia coli. The experiment in a line: Antibacterial activity against Escherichia coli assessed as percent cumulative susceptible isolates at minimum inhibitory concentration of 64 ug/ml by CLSI broth microdilution method. Set-up: scale not given: the % may be the effect or the level left.
The test system of test [20] is Klebsiella pneumoniae. Put plainly: Antibacterial activity against Klebsiella pneumoniae assessed as percent cumulative susceptible isolates at minimum inhibitory concentration of <=[…] by CLSI broth microdilution method. Details: scale not given: the % may be the effect or the level left.
Test [21] deals with Klebsiella pneumoniae. Put plainly: Antibacterial activity against Klebsiella pneumoniae assessed as percent cumulative susceptible isolates at minimum inhibitory concentration of 0.03 ug/ml by CLSI broth microdilution method. Set-up: scale not given: the % may be the effect or the level left.
In a further test the test system is Enterobacter cloacae. The experiment in a line: Antibacterial activity against Enterobacter cloacae assessed as percent cumulative susceptible isolates at minimum inhibitory concentration of 0.5 ug/ml by CLSI broth microdilution method. Set-up: scale not given: the % may be the effect or the level left.
The subject of test [22] is Staphylococcus aureus. Put plainly: Antibacterial activity against Levofloxacin-susceptible Staphylococcus aureus assessed as percent cumulative susceptible isolates at minimum inhibitory concentration of 0.03 ug/ml by CLSI broth microdilution method. Details: scale not given: the % may be the effect or the level left.
For test [23], the system named is Staphylococcus aureus. The experiment in a line: Antibacterial activity against non-levofloxacin susceptible Staphylococcus aureus assessed as percent cumulative susceptible isolates at minimum inhibitory concentration of 4 ug/ml by CLSI broth microdilution method. Set-up: scale not given: the % may be the effect or the level left.
Test [24] deals with Staphylococcus aureus. The experiment in a line: Antibacterial activity against non-levofloxacin susceptible Staphylococcus aureus assessed as percent cumulative susceptible isolates at minimum inhibitory concentration of 32 ug/ml by CLSI broth microdilution method. Details: scale not given: the % may be the effect or the level left.
In test [25] the test system is Staphylococcus aureus. Put plainly: Antibacterial activity against non-levofloxacin susceptible Staphylococcus aureus assessed as percent cumulative susceptible isolates at minimum inhibitory concentration of 64 ug/ml by CLSI broth microdilution method. Details: scale not given: the % may be the effect or the level left.
In test [26] the test system is Staphylococcus aureus. Put plainly: Antibacterial activity against hospital-associated methicillin-resistant Staphylococcus aureus assessed as percent cumulative susceptible isolates at minimum inhibitory concentration of […] by CLSI broth microdilution method. Set-up: scale not given: the % may be the effect or the level left.
Test [27] deals with Staphylococcus aureus. The experiment in a line: Antibacterial activity against hospital-associated methicillin-resistant Staphylococcus aureus assessed as percent cumulative susceptible isolates at minimum inhibitory concentration of 0.06 ug/ml by CLSI broth microdilution method. Details: scale not given: the % may be the effect or the level left.
The test system of test [28] is Staphylococcus epidermidis. Put plainly: Antibacterial activity against methicillin-susceptible Staphylococcus epidermidis assessed as percent cumulative susceptible isolates at minimum inhibitory concentration of 0.5 ug/ml by CLSI broth microdilution method. Set-up: scale not given: the % may be the effect or the level left.
Test [29] relates to Staphylococcus epidermidis. Put plainly: Antibacterial activity against methicillin-susceptible Staphylococcus epidermidis assessed as percent cumulative susceptible isolates at minimum inhibitory concentration of 1 ug/ml by CLSI broth microdilution method. Details: scale not given: the % may be the effect or the level left.
Test [30] concerns Streptococcus pneumoniae. Put plainly: Antibacterial activity against Streptococcus pneumoniae assessed as percent cumulative susceptible isolates at minimum inhibitory concentration of 1 ug/ml by CLSI broth microdilution method. Details: scale not given: the % may be the effect or the level left.
In test [31] the test system is Streptococcus pneumoniae. Put plainly: Antibacterial activity against Streptococcus pneumoniae assessed as percent cumulative susceptible isolates at minimum inhibitory concentration of 2 ug/ml by CLSI broth microdilution method. Details: scale not given: the % may be the effect or the level left.
Test [32] relates to Proteus mirabilis. Put plainly: Antibacterial activity against Proteus mirabilis assessed as percent cumulative susceptible isolates at minimum inhibitory concentration of 0.06 ug/ml by CLSI broth microdilution method. Set-up: scale not given: the % may be the effect or the level left.
In test [33] the test system is Streptococcus pneumoniae. Put plainly: Antibacterial activity against penicillin-resistant Streptococcus pneumoniae assessed as percent cumulative susceptible isolates at minimum inhibitory concentration of 0.5 ug/ml by CLSI broth microdilution method. Details: scale not given: the % may be the effect or the level left.
Test [34] concerns Stenotrophomonas maltophilia. Put plainly: Antibacterial activity against Stenotrophomonas maltophilia assessed as percent cumulative susceptible isolates at minimum inhibitory concentration of 0.06 ug/ml by CLSI broth microdilution method. Set-up: scale not given: the % may be the effect or the level left.
The subject of test [35] is Acinetobacter baumannii. The experiment in a line: Antibacterial activity against Acinetobacter baumannii assessed as percent cumulative susceptible isolates at minimum inhibitory concentration of 0.06 ug/ml by CLSI broth microdilution method. Details: scale not given: the % may be the effect or the level left.
Test [36] relates to Escherichia coli. Put plainly: Antibacterial activity against Escherichia coli assessed as percent cumulative susceptible isolates at minimum inhibitory concentration of 8 ug/ml by CLSI broth microdilution method. Details: scale not given: the % may be the effect or the level left.

In brackets after ≈: the same amount, converted by molar mass.

Usually MIC90 stands for an inhibitory concentration at the 90% level, which refers to growth in some studies and to a panel of isolates in others.

For the molecule `COc1c(N2C[C@@H](C)C[C@H](N)C2)ccc2c(=O)c(C(=O)O)cn(C3CC3)c12` [NEMONOXACIN], the Activity worked out at 19.2% with Streptococcus pneumoniae [1]; 54.5% in the test on Proteus mirabilis [2]; 78.8% in the test on Proteus mirabilis [3]; 18.5% with Enterococcus faecalis [4]; 70.4% with Enterococcus faecalis [5]; 78.1% in the test on Pseudomonas aeruginosa [6]. In addition, the Activity came to 78.8% with Pseudomonas aeruginosa [7]; 97.8% in the test on Pseudomonas aeruginosa [8]; 92.3% in test [9]; 100% in [10]; 97% in the test with Proteus mirabilis [16]; 6.3% in the test with Staphylococcus aureus [17]. In addition, the Activity in the test on Staphylococcus aureus [18] worked out at 24.4%; in the test on Enterococcus faecium, 15.8%; with Escherichia coli [19], 98.2%; in the test on Klebsiella pneumoniae [20], 0.5%; in the test on Klebsiella pneumoniae [21], 1%; in the test on Enterobacter cloacae it was 90.3%. Besides, the Activity in the test with Staphylococcus aureus [22] was found to be 78.3%; with Staphylococcus aureus [23], 67.3%; in the test on Staphylococcus aureus [24] it was 98%; with Staphylococcus aureus [25], 100%; in the test with Staphylococcus aureus [26] it was 2%; in the test with Staphylococcus aureus [27], 3%. The Activity amounted to 93% in [28] and 95.3% in [29]. The MIC90 against Staphylococcus aureus [11] worked out at 0.12 mg/L (≈ 0.323 µM); in the test with Enterococcus faecalis [12], 1 mg/L (≈ 2.69 µM); in the test on Acinetobacter baumannii [13] it was 1 mg/L (≈ 2.69 µM). The RatioAUC/MIC in [14] and in test [15] was 98 throughout.
For the molecule `C[C@H]1COc2c(N3CCN(C)CC3)c(F)cc3c(=O)c(C(=O)O)cn1c23.C[C@H]1COc2c(N3CCN(C)CC3)c(F)cc3c(=O)c(C(=O)O)cn1c23.O` [LEVOFLOXACIN], the Activity in the test on Streptococcus pneumoniae [30] was determined as 96.3%; in the test with Streptococcus pneumoniae [31], 99.4%; in the test with Proteus mirabilis [32] it was 33.3%; with Streptococcus pneumoniae [33], 53.1%; in test [34] it was 3.8%; with Acinetobacter baumannii [35], 6.7%. Moreover, the Activity in the test on Escherichia coli [36] was 78.5%.

Source of the values: ChEMBL document CHEMBL1671676, “In vitro activity of nemonoxacin, a novel nonfluorinated quinolone, against 2,440 clinical isolates” (2009).
